# Experimental data taken from ChEMBL document CHEMBL5661979, “Pharmacological inhibition of BMK1 suppresses tumor growth through promyelocytic leukemia protein” (Cancer Cell, 2010).
# Tests used:
# [1] = Inhibition of HGK/MINK/TNIK in human HeLa cells lysate at 50 uM pre incubated for 15 mins followed by ADP acyl phosphate probe addition and measured after 10 mins by LC-MS/MS analysis relative to control; conditions: 25 min, condition cancer
# [2] = target: Cyclin-dependent kinase 7 (Homo sapiens, UniProt P50613); assay: Inhibition of CDK7 in human HeLa cells lysate at 50 uM pre incubated for 15 mins followed by ATP acyl phosphate probe addition and measured after 10 mins by LC-MS/MS analysis relative to control; format: subcellular; conditions: time 25.0 min
# Method in brief: (§1)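 KiNativ profiling in HeLa lysate (5 mg/mL total protein). Lysate incubated 15 min with inhibitor at 50, 10, 2, 0.8 or 0 μM. ATP or ADP acylphosphate probe then added (5 μM final) and reacted 10 min. Reaction stopped with urea and analysed by targeted MS, using up to four fragment ions per kinase peptide-probe conjugate. % inhibition taken against untreated lysate. Run in duplicate.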
# AMPK alpha1/alpha2 = AMPK alpha1/alpha2 (Homo sapiens, UniProt P54646+Q13131); assay: Inhibition of AMPKalpha1/2 in human HeLa cells lysate pre incubated for 15 mins followed by ATP acyl phosphate probe addition and measured after 10 mins by LC-MS/MS analysis; format: subcellular
# Method in brief: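 HeLa cell lysates (5 mg/mL total protein) were preincubated with inhibitor at 0, 0.8, 2, 10 or 50 μM for 15 min. ATP or ADP acylphosphate probe was then added (5 μM final) for 10 min, and reactions were stopped with urea. Up to four fragment ions per kinase probe-peptide were quantified by targeted MS. % inhibition was taken relative to untreated lysate. Run in duplicate.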
# [3] = target: T1, Serine/threonine-protein kinase Nek9 (Homo sapiens) (UniProt Q8TD19); assay: Inhibition of NEK9 in human HeLa cells lysate at 2 uM pre incubated for 15 mins followed by ATP acyl phosphate probe addition and measured after 10 mins by LC-MS/MS analysis relative to control; format: subcellular; conditions: time 25.0 min
# T1 sequence (whole entry): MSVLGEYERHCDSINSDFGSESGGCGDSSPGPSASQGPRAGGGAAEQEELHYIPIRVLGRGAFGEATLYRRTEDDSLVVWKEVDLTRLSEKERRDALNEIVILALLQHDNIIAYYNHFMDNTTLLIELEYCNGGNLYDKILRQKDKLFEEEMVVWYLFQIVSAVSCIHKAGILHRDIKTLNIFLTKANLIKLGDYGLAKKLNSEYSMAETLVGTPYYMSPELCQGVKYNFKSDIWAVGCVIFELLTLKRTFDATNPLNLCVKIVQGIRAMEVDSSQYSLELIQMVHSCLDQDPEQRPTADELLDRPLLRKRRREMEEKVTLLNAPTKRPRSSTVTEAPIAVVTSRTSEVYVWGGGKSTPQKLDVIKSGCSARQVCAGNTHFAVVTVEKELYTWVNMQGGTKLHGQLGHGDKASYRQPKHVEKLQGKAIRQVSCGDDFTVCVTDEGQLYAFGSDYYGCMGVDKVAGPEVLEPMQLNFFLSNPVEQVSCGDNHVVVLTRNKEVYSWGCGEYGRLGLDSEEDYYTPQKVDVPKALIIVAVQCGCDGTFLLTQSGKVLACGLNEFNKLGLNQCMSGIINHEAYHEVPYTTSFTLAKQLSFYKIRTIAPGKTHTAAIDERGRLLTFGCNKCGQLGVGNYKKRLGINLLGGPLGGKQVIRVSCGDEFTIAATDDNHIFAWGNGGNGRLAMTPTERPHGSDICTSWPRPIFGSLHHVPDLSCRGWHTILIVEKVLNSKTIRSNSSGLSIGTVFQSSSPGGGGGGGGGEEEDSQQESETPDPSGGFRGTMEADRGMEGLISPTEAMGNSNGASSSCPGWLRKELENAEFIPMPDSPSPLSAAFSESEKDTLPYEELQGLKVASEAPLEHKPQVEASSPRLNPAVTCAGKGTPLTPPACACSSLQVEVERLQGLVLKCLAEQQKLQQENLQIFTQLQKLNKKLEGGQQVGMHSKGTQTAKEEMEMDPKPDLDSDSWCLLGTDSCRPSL
# [4] = Inhibition of MST4/YSK1 in human HeLa cells lysate at 2 uM pre incubated for 15 mins followed by ADP acyl phosphate probe addition and measured after 10 mins by LC-MS/MS analysis relative to control; conditions: 25 min, condition cancer
# [5] = target: T2, Serine/threonine-protein kinase D3 (Homo sapiens) (UniProt O94806); assay: Inhibition of PKD3 in human HeLa cells lysate at 10 uM pre incubated for 15 mins followed by ADP acyl phosphate probe addition and measured after 10 mins by LC-MS/MS analysis relative to control; format: subcellular; conditions: time 25.0 min
# T2 sequence (whole entry): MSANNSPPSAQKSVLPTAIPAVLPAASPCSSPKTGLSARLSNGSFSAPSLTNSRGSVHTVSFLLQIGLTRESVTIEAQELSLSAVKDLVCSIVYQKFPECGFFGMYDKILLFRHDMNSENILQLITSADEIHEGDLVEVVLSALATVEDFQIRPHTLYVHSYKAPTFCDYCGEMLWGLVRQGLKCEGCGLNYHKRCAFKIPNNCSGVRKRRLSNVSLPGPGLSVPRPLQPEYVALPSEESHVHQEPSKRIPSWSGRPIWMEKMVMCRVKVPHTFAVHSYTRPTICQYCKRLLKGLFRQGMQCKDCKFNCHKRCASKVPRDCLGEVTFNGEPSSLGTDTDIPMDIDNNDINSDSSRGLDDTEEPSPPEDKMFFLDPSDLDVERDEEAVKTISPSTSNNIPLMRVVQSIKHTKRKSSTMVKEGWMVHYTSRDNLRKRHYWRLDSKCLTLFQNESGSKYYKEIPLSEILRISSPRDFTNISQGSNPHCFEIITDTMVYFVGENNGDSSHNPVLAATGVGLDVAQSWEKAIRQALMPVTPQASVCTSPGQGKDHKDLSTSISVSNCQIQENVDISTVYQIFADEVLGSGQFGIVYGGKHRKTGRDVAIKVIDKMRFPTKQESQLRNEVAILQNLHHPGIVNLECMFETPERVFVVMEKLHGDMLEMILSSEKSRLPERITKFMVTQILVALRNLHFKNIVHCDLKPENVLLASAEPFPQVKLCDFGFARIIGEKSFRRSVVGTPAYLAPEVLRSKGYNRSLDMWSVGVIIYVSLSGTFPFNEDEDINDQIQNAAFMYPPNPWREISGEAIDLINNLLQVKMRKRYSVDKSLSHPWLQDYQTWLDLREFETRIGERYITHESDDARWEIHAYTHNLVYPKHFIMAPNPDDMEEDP
# [6] = target: Serine/threonine-protein kinase Chk2 (Homo sapiens, UniProt O96017); assay: Inhibition of CHK2 in human HeLa cells lysate at 10 uM pre incubated for 15 mins followed by ADP acyl phosphate probe addition and measured after 10 mins by LC-MS/MS analysis relative to control; format: subcellular; conditions: time 25.0 min
# [7] = target: Calcium/calmodulin-dependent protein kinase kinase 1 (Homo sapiens, UniProt Q8N5S9); assay: Inhibition of CAMKK1 in human HeLa cells lysate at 50 uM pre incubated for 15 mins followed by ADP acyl phosphate probe addition and measured after 10 mins by LC-MS/MS analysis relative to control; format: subcellular; conditions: time 25.0 min; method in brief: as §1
# Calcium/calmodulin-dependent protein kinase kinase 1, sequence (Q8N5S9 whole entry, looked up): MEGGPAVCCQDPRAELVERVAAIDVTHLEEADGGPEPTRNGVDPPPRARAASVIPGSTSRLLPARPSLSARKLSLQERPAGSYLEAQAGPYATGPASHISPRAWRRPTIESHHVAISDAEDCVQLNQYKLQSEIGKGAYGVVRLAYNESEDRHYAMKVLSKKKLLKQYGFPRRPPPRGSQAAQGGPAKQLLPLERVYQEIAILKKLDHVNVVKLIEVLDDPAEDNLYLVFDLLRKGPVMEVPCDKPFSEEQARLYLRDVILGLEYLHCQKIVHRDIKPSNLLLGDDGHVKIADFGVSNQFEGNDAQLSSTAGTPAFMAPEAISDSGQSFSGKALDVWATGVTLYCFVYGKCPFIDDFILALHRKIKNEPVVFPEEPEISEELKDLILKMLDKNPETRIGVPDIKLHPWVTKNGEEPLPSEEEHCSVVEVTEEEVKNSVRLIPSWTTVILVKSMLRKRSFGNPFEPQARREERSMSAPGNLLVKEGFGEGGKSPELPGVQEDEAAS
# Cyclin-dependent kinase 7, sequence (P50613 whole entry, the tested form may be a part): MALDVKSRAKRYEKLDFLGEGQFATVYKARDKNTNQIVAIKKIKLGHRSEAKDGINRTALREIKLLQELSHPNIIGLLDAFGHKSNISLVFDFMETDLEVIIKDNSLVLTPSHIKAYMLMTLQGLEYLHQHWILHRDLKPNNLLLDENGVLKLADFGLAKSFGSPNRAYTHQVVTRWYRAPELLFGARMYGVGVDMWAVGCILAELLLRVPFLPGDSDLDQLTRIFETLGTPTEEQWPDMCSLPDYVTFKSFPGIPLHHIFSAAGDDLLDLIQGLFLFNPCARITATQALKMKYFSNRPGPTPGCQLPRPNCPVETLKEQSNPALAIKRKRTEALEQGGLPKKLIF
# AMPK alpha1/alpha2, sequence (P54646 whole entry, the tested form may be a part): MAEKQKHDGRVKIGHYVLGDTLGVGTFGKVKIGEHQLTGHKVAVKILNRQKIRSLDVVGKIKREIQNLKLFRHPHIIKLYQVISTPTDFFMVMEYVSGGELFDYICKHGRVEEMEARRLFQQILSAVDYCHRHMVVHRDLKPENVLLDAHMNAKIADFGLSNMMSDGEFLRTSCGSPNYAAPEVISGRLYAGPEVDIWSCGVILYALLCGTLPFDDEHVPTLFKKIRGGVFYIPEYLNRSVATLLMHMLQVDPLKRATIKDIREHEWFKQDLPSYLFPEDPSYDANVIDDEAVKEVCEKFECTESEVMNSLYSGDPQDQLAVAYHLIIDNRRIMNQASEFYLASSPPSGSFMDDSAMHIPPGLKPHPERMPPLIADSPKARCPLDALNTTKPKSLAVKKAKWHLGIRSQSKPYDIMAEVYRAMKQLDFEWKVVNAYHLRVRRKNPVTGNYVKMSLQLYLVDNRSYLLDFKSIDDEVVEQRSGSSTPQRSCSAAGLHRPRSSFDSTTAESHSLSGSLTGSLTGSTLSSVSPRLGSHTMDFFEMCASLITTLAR
# AMPK alpha1/alpha2, sequence (Q13131 whole entry, the tested form may be a part): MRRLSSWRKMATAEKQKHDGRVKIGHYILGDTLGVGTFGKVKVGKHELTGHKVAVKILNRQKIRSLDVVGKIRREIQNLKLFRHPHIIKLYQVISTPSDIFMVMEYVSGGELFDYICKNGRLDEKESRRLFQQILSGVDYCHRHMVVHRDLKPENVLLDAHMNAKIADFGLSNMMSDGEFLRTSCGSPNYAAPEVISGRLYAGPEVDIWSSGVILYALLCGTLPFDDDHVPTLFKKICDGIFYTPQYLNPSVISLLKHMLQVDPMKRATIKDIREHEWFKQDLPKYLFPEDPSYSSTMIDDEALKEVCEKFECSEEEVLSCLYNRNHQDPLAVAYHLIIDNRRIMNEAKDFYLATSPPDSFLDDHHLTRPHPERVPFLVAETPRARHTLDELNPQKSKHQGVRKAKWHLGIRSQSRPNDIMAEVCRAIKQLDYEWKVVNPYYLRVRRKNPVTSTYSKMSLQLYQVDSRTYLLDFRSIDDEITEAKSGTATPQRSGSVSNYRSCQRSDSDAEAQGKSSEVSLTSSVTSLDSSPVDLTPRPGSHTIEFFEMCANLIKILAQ
# Serine/threonine-protein kinase Chk2, sequence (O96017 whole entry): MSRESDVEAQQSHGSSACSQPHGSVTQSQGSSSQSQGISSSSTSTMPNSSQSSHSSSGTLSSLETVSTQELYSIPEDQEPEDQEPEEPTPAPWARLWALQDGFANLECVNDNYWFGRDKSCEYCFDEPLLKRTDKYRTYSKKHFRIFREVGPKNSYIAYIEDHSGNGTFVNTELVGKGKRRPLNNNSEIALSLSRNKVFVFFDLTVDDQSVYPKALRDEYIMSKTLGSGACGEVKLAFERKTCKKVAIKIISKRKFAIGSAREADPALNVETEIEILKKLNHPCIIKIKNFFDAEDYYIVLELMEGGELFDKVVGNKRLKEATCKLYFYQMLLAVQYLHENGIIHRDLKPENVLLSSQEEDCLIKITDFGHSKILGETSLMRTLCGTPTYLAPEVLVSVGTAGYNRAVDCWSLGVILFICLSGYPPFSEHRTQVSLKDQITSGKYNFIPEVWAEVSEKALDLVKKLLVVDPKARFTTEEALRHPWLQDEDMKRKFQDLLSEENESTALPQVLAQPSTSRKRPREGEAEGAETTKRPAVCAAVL
smiles,measurement,setting,value
CCOc1cc(N2CCC(O)CC2)ccc1Nc1ncc2c(n1)N(C)c1ccccc1C(=O)N2C,inhibition at 50 µM,[1],-31.5%
same,inhibition,[2],-0.5%
same,IC50,AMPK alpha1/alpha2,> 50 µM
same,inhibition,[3],3%
same,inhibition at 2 µM,[4],11.3%
same,inhibition,[5],-6%
same,inhibition,[6],1.1%
same,inhibition,[7],17%
